In ChEMBL document CHEMBL2375316, “Neocosmospora sp.-derived resorcylic acid lactones with in vitro binding affinity for human opioid and cannabinoid receptors” (J Nat Prod, 2013):

Assays:
[1] = biological target: Cannabinoid receptor 2 (Homo sapiens) (UniProt P34972); experiment: Displacement of [3H]-CP55940 from human recombinant CB2 receptor transfected in HEK293 cells at 10 uM after 90 mins relative to control; format: cell-based
[2] = biological target: T1, Delta-type opioid receptor (Homo sapiens, UniProt P41143); experiment: Displacement of [3H]-enkephalin from human delta opioid receptor transfected in CHOK1 cells at 10 uM after 60 mins relative to control; format: cell-based; conditions: CHO-K1
T1 sequence (P41143 whole entry): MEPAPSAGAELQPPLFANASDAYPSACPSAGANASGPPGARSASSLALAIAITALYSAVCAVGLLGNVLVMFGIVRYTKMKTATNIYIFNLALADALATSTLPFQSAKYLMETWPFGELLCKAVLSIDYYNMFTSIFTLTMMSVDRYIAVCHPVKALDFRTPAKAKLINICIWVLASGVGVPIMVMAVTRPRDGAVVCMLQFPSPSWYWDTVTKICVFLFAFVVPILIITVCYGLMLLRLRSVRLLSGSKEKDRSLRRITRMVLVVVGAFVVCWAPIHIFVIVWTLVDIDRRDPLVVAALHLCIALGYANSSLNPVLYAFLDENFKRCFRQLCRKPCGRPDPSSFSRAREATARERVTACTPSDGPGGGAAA

[3] = biological target: Mu-type opioid receptor (Homo sapiens) (UniProt P35372); conditions: CHO-K1, at 10 µM
Sequence of Mu-type opioid receptor (Homo sapiens) (P35372 whole entry): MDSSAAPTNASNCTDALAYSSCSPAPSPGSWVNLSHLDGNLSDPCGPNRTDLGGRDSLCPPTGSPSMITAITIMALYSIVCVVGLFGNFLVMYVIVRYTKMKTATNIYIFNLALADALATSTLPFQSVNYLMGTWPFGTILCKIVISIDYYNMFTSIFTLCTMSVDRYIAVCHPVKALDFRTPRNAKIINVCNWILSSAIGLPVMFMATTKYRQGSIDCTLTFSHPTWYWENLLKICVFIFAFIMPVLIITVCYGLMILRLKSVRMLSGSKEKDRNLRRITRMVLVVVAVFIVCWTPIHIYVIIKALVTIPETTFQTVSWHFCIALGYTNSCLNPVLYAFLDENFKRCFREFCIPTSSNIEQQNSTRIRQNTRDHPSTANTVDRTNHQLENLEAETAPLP

[4] = biological target: Kappa-type opioid receptor (Homo sapiens) (UniProt P41145); conditions: CHO-K1, at 10 µM
Sequence of Kappa-type opioid receptor (Homo sapiens) (P41145 whole entry): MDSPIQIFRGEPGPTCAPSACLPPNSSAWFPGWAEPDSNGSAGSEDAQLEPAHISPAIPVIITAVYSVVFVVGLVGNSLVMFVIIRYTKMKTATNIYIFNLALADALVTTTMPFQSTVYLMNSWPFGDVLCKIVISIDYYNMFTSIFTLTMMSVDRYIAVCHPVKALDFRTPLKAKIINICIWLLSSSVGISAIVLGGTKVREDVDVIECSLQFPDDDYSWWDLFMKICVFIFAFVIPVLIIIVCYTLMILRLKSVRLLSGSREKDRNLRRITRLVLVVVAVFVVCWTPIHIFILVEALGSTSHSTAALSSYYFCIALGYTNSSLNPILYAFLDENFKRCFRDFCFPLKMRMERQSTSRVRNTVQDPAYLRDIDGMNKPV

[5] = biological target: T1, Delta-type opioid receptor; experiment: Agonist activity at human delta opioid receptor transfected in CHOK1 cells after 60 mins by [35S]GTPgammaS binding assay relative to control; format: functional, cell-based; conditions: CHO-K1
How it was run: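 [35S]GTPγS functional assay on membranes from CHO-K1 cells stably expressing δ-opioid receptor; diluted compound incubated with membrane at predetermined protein level plus 0.05 nM [35S]GTPγS, 60 min at room temperature. Terminated by vacuum filtration through GF/C filters, 10 washes 50 mM Tris-HCl pH 7.4, scintillation counting. Basal binding defined as binding with GTPγS buffers.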

[6] = biological target: T1, Delta-type opioid receptor; experiment: Agonist activity at human delta opioid receptor transfected in CHOK1 cells after 60 mins by [35S]GTPgammaS binding assay
[7] = biological target: T1, Delta-type opioid receptor; experiment: Displacement of [3H]-enkephalin from human delta opioid receptor transfected in CHOK1 cells after 60 mins; format: cell-based, CHO-K1
[8] = biological target: Cannabinoid receptor 1 (Homo sapiens) (UniProt P21554); experiment: Displacement of [3H]-CP55940 from human recombinant CB1 receptor transfected in HEK293 cells at 10 uM after 90 mins relative to control; format: cell-based
Sequence of Cannabinoid receptor 1 (Homo sapiens) (P21554 whole entry): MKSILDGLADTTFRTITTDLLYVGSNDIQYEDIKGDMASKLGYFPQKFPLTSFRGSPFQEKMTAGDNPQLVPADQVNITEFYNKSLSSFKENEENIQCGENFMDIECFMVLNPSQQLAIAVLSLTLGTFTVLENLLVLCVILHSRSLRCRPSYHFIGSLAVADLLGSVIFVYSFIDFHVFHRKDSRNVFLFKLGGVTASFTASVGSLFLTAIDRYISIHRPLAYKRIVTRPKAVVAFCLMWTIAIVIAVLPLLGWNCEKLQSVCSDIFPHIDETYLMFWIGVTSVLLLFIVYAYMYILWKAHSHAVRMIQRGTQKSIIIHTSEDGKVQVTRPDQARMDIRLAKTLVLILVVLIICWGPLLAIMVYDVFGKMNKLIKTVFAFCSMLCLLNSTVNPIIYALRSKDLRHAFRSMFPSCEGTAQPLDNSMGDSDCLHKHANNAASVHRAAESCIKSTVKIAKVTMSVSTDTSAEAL

Sequence of Cannabinoid receptor 2 (Homo sapiens) (P34972 whole entry): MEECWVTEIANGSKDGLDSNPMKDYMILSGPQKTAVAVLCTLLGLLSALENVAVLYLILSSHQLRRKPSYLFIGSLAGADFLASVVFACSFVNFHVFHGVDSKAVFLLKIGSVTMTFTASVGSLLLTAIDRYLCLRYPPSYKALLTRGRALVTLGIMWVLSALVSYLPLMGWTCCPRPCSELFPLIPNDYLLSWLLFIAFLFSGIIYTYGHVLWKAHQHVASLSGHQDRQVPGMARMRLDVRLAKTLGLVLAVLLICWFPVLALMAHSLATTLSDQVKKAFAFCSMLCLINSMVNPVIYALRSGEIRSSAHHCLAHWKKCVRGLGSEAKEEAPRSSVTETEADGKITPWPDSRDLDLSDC

Structure (SMILES) | inhibition [1] | inhibition [2] | inhibition [3] | inhibition [4] | Emax [5] | EC50 [6] | IC50 [7] | Ki [7] | inhibition [8]
COc1cc(O)c2c(c1)CC(=O)CCCC/C=C/C[C@@H](C)OC2=O | 44.5% | 44.7% | 22.4% | 11.4% | – | – | – | – | –
COc1cc(O)c2c(c1)CC(=O)CCCC(=O)CCC[C@@H](C)OC2=O | 46.3% | 54.9% | 24% | 32.7% | 2400% | 0.239 µM | 14.6 µM | 7.31 µM | –
C[C@@H]1C[C@H]2O[C@@H]2/C=C\C=C\C(=O)Cc2c(Cl)c(O)cc(O)c2C(=O)O1 | 13% | – | 84.9% | – | – | – | – | – | 30.7%
C[C@@H]1CCCC(=O)CCCC(=O)Cc2cc(O)cc(O)c2C(=O)O1 | 27.7% | – | 41.3% | 8.1% | – | – | – | – | 47.4%
CCCCCCC(C)(C)c1ccc([C@@H]2C[C@H](O)CC[C@H]2CCCO)c(O)c1 | 90.3% | – | – | – | – | – | – | – | 88.8%
C[C@@H]1C/C=C/CCCCC(=O)Cc2cc(O)cc(O)c2C(=O)O1 | – | 45.7% | 8.7% | 24.7% | – | – | – | – | –
